Data as given in ChEMBL document CHEMBL2016433 (Bioorg Med Chem, 2012).
Active and inactive are the calls of the source.

Key:
U-937 [1] = test: Cytostatic against human U937 cells assessed as reduction in absolute number of total cells after 24 hrs by haemocytometry; assay type: functional, cell-based
How it was run: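 U937 cells, 5×10^4 per well in RPMI-1640 with 5% FBS, 2 mM L-glutamine and penicillin-streptomycin, were exposed to 1 in 10 serial dilutions from 100 µM to 1 µM (stocks 20 mM in DMSO or medium), or to vehicle, for 24 h at 37 °C in CO₂. Total cells were counted by haemocytometer; mean and SD of at least three determinations.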

U-937 [2] = test: Induction of apoptosis in human U937 cells after 24 hrs by acridine orange staining based microscopy; assay type: functional, cell-based
How it was run: (§1)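 U937 cells were treated for 24 h at 37 °C with 1–100 µM compound or vehicle, then stained with acridine orange. Over 600 cells were scored by fluorescence microscopy; apoptosis was defined as uniformly stained nuclei with chromatin condensation or nuclear fragmentation. Mean and SD of at least three determinations.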

U-937 [3] = test: Cytotoxicity against human U937 cells assessed as induction of cell death at 1 to 100 microM after 24 hrs by trypan blue exclusion method; assay type: functional, cell-based
U-937 [4] = test: Induction of cell death in human U937 cells assessed at 1 to 100 microM after 24 hrs by trypan blue exclusion method relative to untreated control; assay type: functional
How it was run: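 U937 cells (5×10^4 per well) exposed for 24 h at 37 °C, 5% CO₂ to 1 in 10 serial dilutions from 1 to 100 µM in RPMI-1640 with 5% FBS. Compounds came from 20 mM stocks in DMSO or medium. Controls got vehicle at equal amounts. Membrane-permeable cells were counted by trypan blue exclusion in a haemocytometer and expressed as percent. Mean and standard deviation from at least three determinations.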

MOLT-3 [5] = test: Cytotoxicity against human MOLT3 cells assessed as cell viability after 24 hrs; assay type: functional, cell-based; settings: MOLT-3, 24 h
MOLT-3 [6] = test: Cytotoxicity against human MOLT3 cells after 24 hrs by trypan blue exclusion assay; assay type: functional
MOLT-3 [7] = test: Induction of apoptosis in human MOLT3 cells after 24 hrs by acridine orange staining based fluorescence microscopy; assay type: functional
How it was run: (§2)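 HeLa, MOLT-3 and THP-1 cells were treated with increasing concentrations for 24 h, then stained with acridine orange and more than 600 cells scored by fluorescence microscopy for condensed or fragmented nuclei. AC30 is the concentration giving 30% apoptotic cells, from a best-fit curve versus log concentration.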

THP-1 [8] = test: Cytotoxicity against human THP1 cells assessed as cell viability after 24 hrs; assay type: functional, cell-based; settings: THP-1, 24 h
THP-1 [9] = test: Cytotoxicity against human THP1 cells after 24 hrs by trypan blue exclusion assay; assay type: functional
THP-1 [10] = test: Induction of apoptosis in human THP1 cells after 24 hrs by acridine orange staining based fluorescence microscopy; assay type: functional; how it was run: as §2
U-937 [11] = test: Induction of apoptosis in human U937 cells expressing mouse Bcl-2 gene assessed as expression of Bcl-2 protein at 1 to 100 uM by acridine orange based microscopy; assay type: functional, cell-based
How it was run: (§3)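 U937 stable transfectants carrying murine bcl-2 (U937mBCL2) or empty pMEP vector were kept in medium with hygromycin B 50 µg/mL. They were treated for 24 h with compound or DMSO. Apoptotic nuclei were scored by fluorescence microscopy after acridine orange staining; mean and SD of three determinations.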

U-937 [12] = test: Induction of apoptosis in human U937 cells expressing pMEP assessed as expression of Bcl-2 protein at 1 to 100 uM by acridine orange based microscopy; assay type: functional, cell-based; how it was run: as §3
HeLa [13] = test: Cytotoxicity against human HeLa cells assessed as cell viability after 24 hrs; assay type: functional, cell-based
How it was run: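 MOLT-3, THP-1 and HeLa cells were treated with increasing concentrations for 24 h at 37 °C, 5% CO₂. Total cells were counted by haemocytometer with trypan blue. IC50 is the concentration cutting total cell count by 50%, taken from a best-fit curve of the value versus log concentration.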

HeLa [14] = test: Cytotoxicity against human HeLa cells after 24 hrs by trypan blue exclusion assay; assay type: functional
How it was run: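 MOLT-3, THP-1 or HeLa cells were grown in RPMI 1640 with 5–10% FBS; for THP-1 the medium also held 10 mM HEPES, 1 mM pyruvate and 4.5 g/L glucose. Cells were seeded in 96 wells with increasing compound concentrations and incubated 24 h at 37 °C, 5% CO₂. CC30 is the concentration giving 30% trypan blue-positive cells, taken from a best-fit curve of y versus log x.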

HeLa [15] = test: Induction of apoptosis in human HeLa cells after 24 hrs by acridine orange staining based fluorescence microscopy; assay type: functional; how it was run: as §2
HT-29 [16] = test: Cytotoxicity against human HT-29 cells assessed as cell viability after 48 hrs; assay type: functional, cell-based; settings: HT-29, 48 h
How it was run: (§4)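 HT-29, HepG2 and MCF7 cells were treated in wells with increasing concentrations for 48 h at 37 °C, 5% CO₂. Total cell count was taken by haemocytometer. IC50 is the concentration inhibiting total count by 50%, from a best-fit curve of the value versus log concentration.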

HT-29 [17] = test: Cytotoxicity against human HT-29 cells after 48 hrs by trypan blue exclusion assay; assay type: functional
How it was run: (§5)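 Adherent HT-29, HepG2 and MCF7 cells were seeded in 96 wells with increasing concentrations and incubated 48 h at 37 °C, 5% CO₂. Trypan blue exclusion was done directly in the culture wells. CC30 is the concentration giving 30% cytotoxicity, from a best-fit curve versus log concentration.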

HT-29 [18] = test: Cytotoxicity against human HT-29 cells assessed as compound concentration causing 30% reduction in formazan product formation after 48 hrs by MTS assay; assay type: functional; settings: HT-29, 48 h
How it was run: (§6)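 HT-29, HepG2 and MCF7 cells were exposed to increasing concentrations for 48 h. MTS reagent was then added directly to the wells, incubated a further 4 h, and absorbance read at 490 nm. MAIC30 is the concentration reducing formazan formation by 30%, from a best-fit curve versus log concentration.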

HepG2 [19] = test: Cytotoxicity against human HepG2 cells assessed as cell viability after 48 hrs; assay type: functional, cell-based; settings: HepG2, 48 h; how it was run: as §4
HepG2 [20] = test: Cytotoxicity against human HepG2 cells after 48 hrs by trypan blue exclusion assay; assay type: functional; how it was run: as §5
HepG2 [21] = test: Cytotoxicity against human HepG2 cells assessed as compound concentration causing 30% reduction in formazan product formation after 48 hrs by MTS assay; assay type: functional; settings: HepG2, 48 h; how it was run: as §6
MCF7 [22] = test: Cytotoxicity against human MCF7 cells assessed as cell viability after 48 hrs; assay type: functional, cell-based; settings: MCF7, 48 h; how it was run: as §4
MCF7 [23] = test: Cytotoxicity against human MCF7 cells after 48 hrs by trypan blue exclusion assay; assay type: functional; how it was run: as §5
MCF7 [24] = test: Cytotoxicity against human MCF7 cells assessed as compound concentration causing 30% reduction in formazan product formation after 48 hrs by MTS assay; assay type: functional; settings: MCF7, 48 h; how it was run: as §6
U-937 [25] = test: Induction of apoptosis in human U937 cells at 100 uM after 24 hrs by acridine orange staining based microscopy; assay type: functional, cell-based; how it was run: as §1

Q: With CCc1c(CSS[C@@H]2O[C@H](COC(C)=O)[C@H](OC(C)=O)[C@H](OC(C)=O)[C@H]2OC(C)=O)c(CC)c(CSS[C@@H]2O[C@H](COC(C)=O)[C@H](OC(C)=O)[C@H](OC(C)=O)[C@H]2OC(C)=O)c(CC)c1CSS[C@@H]1O[C@H](COC(C)=O)[C@H](OC(C)=O)[C@H](OC(C)=O)[C@H]1OC(C)=O as the compound, how does the Activity (U-937 [1]) read?
A: Dose-dependent effect

Q: And the Activity (U-937 [2])?
A: inactive

Q: What about the Activity (U-937 [3]) of the same compound?
A: inactive

Q: What about the Activity (U-937 [4]) of the same compound?
A: 25%

Q: For CC(=O)OC[C@H]1O[C@@H](S)[C@H](OC(C)=O)[C@@H](OC(C)=O)[C@H]1OC(C)=O, which Activity (U-937 [2]) is on record?
A: inactive

Q: And the IC50 (MOLT-3 [5])?
A: > 100 µM

Q: What about the CC30 (MOLT-3 [6]) of the same compound?
A: >100 µM

Q: And the AC30 (MOLT-3 [7])?
A: >100 µM

Q: And the IC50 (THP-1 [8])?
A: > 100 µM

Q: What about the CC30 (THP-1 [9]) of the same compound?
A: >100 µM

Q: What about the AC30 (THP-1 [10]) of the same compound?
A: >100 µM

Q: Which results are given for CCc1c(CSS[C@@H]2O[C@H](COC(C)=O)[C@@H](OC(C)=O)[C@H](OC(C)=O)[C@H]2OC(C)=O)c(CC)c(CSS[C@@H]2O[C@H](COC(C)=O)[C@@H](OC(C)=O)[C@H](OC(C)=O)[C@H]2OC(C)=O)c(CC)c1CSS[C@@H]1O[C@H](COC(C)=O)[C@@H](OC(C)=O)[C@H](OC(C)=O)[C@H]1OC(C)=O?
A: Activity (U-937 [2]): inactive; Activity (U-937 [3]): Active; Activity (U-937 [4]): 25%

Q: What does the source list for CC(=O)OC[C@H]1O[C@@H](SSCc2ccc(CSS[C@@H]3O[C@H](COC(C)=O)[C@H](OC(C)=O)[C@H](OC(C)=O)[C@H]3OC(C)=O)cc2)[C@H](OC(C)=O)[C@@H](OC(C)=O)[C@H]1OC(C)=O?
A: Activity (U-937 [11]): inactive; Activity (U-937 [12]): Active; IC50 (MOLT-3 [5]): > 100 µM; CC30 (MOLT-3 [6]): 29 µM; AC30 (MOLT-3 [7]): 24 µM; IC50 (THP-1 [8]): > 100 µM; CC30 (THP-1 [9]): 93 µM; AC30 (THP-1 [10]): 88 µM; IC50 (HeLa [13]): > 100 µM; CC30 (HeLa [14]): >100 µM; AC30 (HeLa [15]): 62 µM; IC50 (HT-29 [16]): 63 µM; CC30 (HT-29 [17]): 61 µM; IC30 (HT-29 [18]): 23 µM; IC50 (HepG2 [19]): 51 µM; CC30 (HepG2 [20]): 98 µM; IC30 (HepG2 [21]): 30 µM; IC50 (MCF7 [22]): 38 µM; CC30 (MCF7 [23]): 69 µM; IC30 (MCF7 [24]): 63 µM; Activity (U-937 [3]): Active; Activity (U-937 [25]): Active

Q: For CC(=O)OC[C@H]1O[C@@H](SSc2cccc(SS[C@@H]3O[C@H](COC(C)=O)[C@@H](OC(C)=O)[C@H](OC(C)=O)[C@H]3OC(C)=O)c2)[C@H](OC(C)=O)[C@@H](OC(C)=O)[C@@H]1OC(C)=O, which Activity (U-937 [3]) is on record?
A: Active

Q: With Cc1c(CSS[C@@H]2O[C@H](CO)[C@@H](O)[C@H](O)[C@H]2O)c(C)c(CSS[C@@H]2O[C@H](CO)[C@@H](O)[C@H](O)[C@H]2O)c(C)c1CSS[C@@H]1O[C@H](CO)[C@@H](O)[C@H](O)[C@H]1O as the compound, how does the Activity (U-937 [2]) read?
A: inactive

Q: What about the Activity (U-937 [3]) of the same compound?
A: Active

Q: And the Activity (U-937 [4])?
A: 25%
